From ChEMBL document CHEMBL5506013, “Mitochondria-Selective Dicationic Small-Molecule Ligand Targeting G-Quadruplex Structures for Human Colorectal Cancer Therapy” (J Med Chem, 2024)
Active and inactive are the calls of the source. The calls are words filed in the database; no cut-off is given here.

What was measured:
[1] = Drug localization in human HCT-116 cells overexpressing twinkle helicase by measuring red foci at 4 uM incubated for 1 hr by hoechst33342 staining based analysis; type: ADME, cell-based; conditions: hct-116, 1 h
Cell membrane = test: Induction of mitochondrial membrane potential depolarization in human HCT-116 cells assessed as […] in TMRE fluorescence incubated for 48 hrs by TMRE staining based analysis; type: cell membranes; conditions: dose <= 4.0 µM
Quadruplex DNA [2] = test: Binding affinity to Mito 0.5-16 G4 DNA (unknown origin) assessed as change in melting temperature at 5 uM by circular dichroism spectroscopic analysis; type: nucleic-acid assay
HCT-116 [3] = test: Induction of ROS production in human HCT-116 cells assessed as upregulation of ROS level measured after 48 hrs by mito-sox staining based analysis; type: functional, cell-based; conditions: dose <= 4.0 µM
[4] = Drug localization in human HCT-116 cells transfected with Cy5-HP19 non G4 DNA at 4 uM incubated for 1 hr by hoechst33342 staining based analysis; type: ADME, cell-based; conditions: hct-116, 1 h
Method in brief: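 HCT116 cells transfected with Cy5-labelled DNA (excitation 635 nm) for 24 h. Ligand 4 uM added for 1 h, then Hoechst33342 1 uM for 30 min. Colocalization of ligand with Cy5 quantified by Pearson r from confocal images.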

HCT-116 [5] = test: Induction of DNA damage in human HCT-116 assessed as increase in tail length at upto 4 uM incubated for 72 hrs by comet assay; type: functional, cell-based
Method in brief: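 HCT116 cells exposed to ligand at 0-4 uM for 72 h. DNA damage assessed by comet assay with DAPI staining (excitation 405 nm), imaged at 200x, tail length measured.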

HCT-116 [6] = test: Inhibition of cell migration in human HCT-116 cells at upto 4 uM measured after 72 hrs by transwell assay relative to control; type: functional; conditions: up to 4 µM
Method in brief: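 Transwell migration of HCT116 cells treated for 72 h at 0, 1, 2 or 4 uM, imaged at 100x and quantified; mean ± SD.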

LoVo = test: Antiproliferative activity against human LoVo cells measured after 48 hrs by MTT assay; type: functional, cell-based
Method in brief: (§1)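 Cells exposed to the ligands for 48 h. Viability was read by MTT, and the IC50 was derived from the response.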

[7] = Toxicity in BALB/c nude mouse assessed as change in mean red blood cell hemoglobin content at 5 mg/kg, iv administered every two days for 16 days; type: organism-based; conditions: in vivo, 384 h, time 16 day
Method in brief: (§2)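 HCT116 xenograft-bearing male Balb/c nude mice (6/group) dosed iv at 5 mg/kg every two days or with PBS. Whole blood collected at sacrifice on day 16 for hematology parameters.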

HCT-116 [8] = test: Upregulation of p21 level in human HCT-116 cells at upto 4 uM measured after 72 hrs by Western blot analysis; type: functional, cell-based
Method in brief: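 HCT116 cells exposed to the ligand at 0–4 µM for 72 h. Lysates were immunoblotted for p21 together with Lamin B1, p53, p16 and γ-H2A.x, with β-actin as the loading reference.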

Quadruplex DNA [9] = test: Binding affinity to mito 29 G4 DNA (unknown origin) assessed as increase in fluorescence intensity by fluorescence spectrophotometric analysis; type: nucleic-acid assay
Method in brief: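 Oligonucleotides were pre-annealed at 95 °C for 10 min, then cooled slowly. Ligand (5 uM) was mixed with 20 uM DNA in buffer. Emission was collected over 550–800 nm, and enhancement was taken at 650 nm as F/F0.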

HFF-1 [10] = test: Downregulation of ND1 gene expression in human HFF-1 cells at 0 to 4 uM measured after 48 hrs by q-PCR analysis; type: functional, cell-based; conditions: dose 0-4 µM
HCT-116 [11] = test: Downregulation of ATP6 protein level in human HCT-116 cells at upto 4 uM incubated for 48 hrs by Western blot analysis; type: functional, cell-based
[12] = Drug localization in human HCT-116 cells by measuring red foci at 4 uM incubated for 1 hr in presence of RNA by hoechst33342 staining based analysis; type: ADME, cell-based; conditions: hct-116, 1 h
Method in brief: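 Live HCT116 cells loaded with ligand 4 uM for 1 h and Hoechst33342 1 uM for 30 min, then fixed. Fixed cells digested with 200 units DNase I or RNase A for 3 h. Red foci imaged by confocal microscopy in 100 cells. Mean ± SEM, t test.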

[13] = Toxicity in BALB/c nude mouse assessed as change in platelet count at 5 mg/kg, iv administered every two days for 16 days; type: organism-based; conditions: in vivo, 384 h, time 16 day; method in brief: as §2
HepG2 = test: Antiproliferative activity against human HepG2 cells measured after 48 hrs by MTT assay; type: functional, cell-based; conditions: HepG2, 48 h; method in brief: as §1
[14] = Toxicity in BALB/c nude mouse assessed as change in body weight at 5 mg/kg, iv administered every two days for 16 days; type: organism-based; conditions: in vivo, 384 h, time 16 day
Method in brief: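 Male Balb/c nude mice bearing HCT116 xenografts, 6 per group, given PBS or ligand 5 mg/kg intravenously every two days. Body weight tracked over 16 days.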

DNA [15] = test: Binding affinity to HP19 DNA (non-G4 DNA) (unknown origin) assessed as dissociation constant measured upto 450 secs by surface plasmon resonance assay; type: nucleic-acid assay
Method in brief: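 Surface plasmon resonance in buffer at 25 °C. Four G4-mtDNAs (Mito 78, Mito 55, Mito 29, Mito 0.5-16) and the hairpin HP19 served as substrates. Kd was derived from the sensorgrams.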

[16] = Drug localization in human HCT-116 cells overexpressing […] by measuring red foci at 4 uM incubated for 1 hr by hoechst33342 staining based analysis; type: ADME, cell-based; conditions: hct-116, 1 h
[17] = Toxicity in BALB/c nude mouse assessed as effect on kidney at 5 mg/kg, iv measured after 16 hrs post injection by H and E staining based analysis; type: organism-based; conditions: in vivo
HCT-116 [18] = test: Downregulation of ND2 mRNA level in human HCT-116 cells at 0 to 4 uM measured after 48 hrs by qRT-PCR analysis; type: functional, cell-based; conditions: dose 0-4 µM
HCT-116 [19] = test: Downregulation of lamin B1 level in human HCT-116 cells measured after 72 hrs by immunofluorescence analysis; type: functional, cell-based; conditions: dose <= 4.0 µM
Method in brief: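 HCT116 cells treated with ligand at 0-4 uM for 72 h. Lamin B1 and Ki67 imaged by immunofluorescence (excitation 635 nm), or lamin B1 probed on Western blot with β-actin as loading control.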

HCT-116 [20] = test: Inhibition of cell proliferation in human HCT-116 cells at upto 4 uM measured after 7 days by colony formation assay; type: functional, cell-based; conditions: time 7.0 day
Method in brief: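 Colony formation: HCT116 cells treated for 7 days at 0, 1, 2 or 4 uM, colonies counted and quantified; mean ± SD.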

[21] = Drug localization in nucleus of human HCT-116 cells at upto 4 uM incubated for 1 hrs by hoechst33342 staining based live cell imaging analysis; type: ADME, subcellular; conditions: hct-116, 1 h
DNA [22] = test: Binding affinity to HP19 DNA (non-G4 DNA) (unknown origin) assessed as dissociation constant measured upto 150 secs by isothermal titration calorimetry assay; type: nucleic-acid assay
[23] = Toxicity in BALB/c nude mouse assessed as change in hemoglobin level at 5 mg/kg, iv administered every two days for 16 days; type: organism-based; conditions: in vivo, 384 h, time 16 day; method in brief: as §2
HFF-1 [24] = test: Downregulation of ND2 mRNA level in human HFF-1 cells at 0 to 4 uM measured after 48 hrs by qRT-PCR analysis; type: functional, cell-based; conditions: dose 0-4 µM
Quadruplex DNA [25] = test: Binding affinity to Mito 81 G4 DNA (unknown origin) assessed as increase in CD signal at 5 uM at 265 nM by circular dichroism spectroscopic analysis; type: nucleic-acid assay
Quadruplex DNA [26] = test: Binding affinity to Mito 78 G4 DNA (unknown origin) assessed as change in melting temperature at 5 uM by circular dichroism spectroscopic analysis; type: nucleic-acid assay

Drug uptake [1]: Active | Activity (Cell membrane): Dose-Dependent Effect | ΔTm (Quadruplex DNA [2]): 16.5 °C | Drug uptake [4]: Not Active | IC50 (LoVo): 13.4 µM | Activity (Quadruplex DNA [9]): Active | Drug uptake [12]: Active | IC50 (HepG2): > 40 µM | Kd (DNA [15]): > 2 µM | Drug uptake [16]: Active | Drug uptake [21]: Not Active | Kd (DNA [22]): > 4.7 µM | Activity (Quadruplex DNA [25]): Active | ΔTm (Quadruplex DNA [26]): 11.3 °C
Compound: C(=C\c1ccc2ccccc2[n+]1CCCCCCCC[n+]1c(/C=C/c2ccc(N3CCCCC3)cc2)ccc2ccccc21)/c1ccc(N2CCCCC2)cc1.[I-].[I-]
Activity (HCT-116 [3]): Dose-Dependent Effect | Activity (HCT-116 [5]): Active | inhibition (INH) (HCT-116 [6]): 40% | Activity [7]: Non-Toxic | Activity (HCT-116 [8]): Active | Activity (HFF-1 [10]): inactive | Activity (HCT-116 [11]): Active | Activity [13]: Non-Toxic | Activity [14]: Non-Toxic | Activity [17]: Non-Toxic | Activity (HCT-116 [18]): Active | Activity (HCT-116 [19]): Dose-Dependent Effect | inhibition (HCT-116 [20]): Active | Activity [23]: Non-Toxic | Activity (HFF-1 [24]): Active
